These results are taken from ChEMBL document CHEMBL2016500, “Discovery and evaluation of spirocyclic derivatives as antagonists of the neuropeptide Y5 receptor” (Bioorg Med Chem Lett, 2012).

One may read the Ki as the dissociation constant of the complex between target and ligand, obtained from inhibition or displacement. Usually half-life stands for the time in which the quantity being followed falls by half. The bioavailability is dose-corrected exposure relative to a reference, in per cent.

The source made the active and inactive calls. The calls are words filed in the database; no cut-off is given here.

Data set [1] has as its system Liver microsomes. The data set is described as follows: Intrinsic clearance in rat liver microsomes. The format is ADME, Microsome. The method, boiled down:
(§1)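 Metabolic stability in human or rat liver microsome preparations. Total intrinsic clearance scaled from in vitro microsomal half-life, given in […].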
On the technique in general: Liver microsomes are vesicles of endoplasmic reticulum, rich in cytochrome P450 enzymes.

Data set [2] deals with T1, Neuropeptide Y receptor type 5 (Homo sapiens, UniProt Q15761).
T1 sequence (Q15761 whole entry): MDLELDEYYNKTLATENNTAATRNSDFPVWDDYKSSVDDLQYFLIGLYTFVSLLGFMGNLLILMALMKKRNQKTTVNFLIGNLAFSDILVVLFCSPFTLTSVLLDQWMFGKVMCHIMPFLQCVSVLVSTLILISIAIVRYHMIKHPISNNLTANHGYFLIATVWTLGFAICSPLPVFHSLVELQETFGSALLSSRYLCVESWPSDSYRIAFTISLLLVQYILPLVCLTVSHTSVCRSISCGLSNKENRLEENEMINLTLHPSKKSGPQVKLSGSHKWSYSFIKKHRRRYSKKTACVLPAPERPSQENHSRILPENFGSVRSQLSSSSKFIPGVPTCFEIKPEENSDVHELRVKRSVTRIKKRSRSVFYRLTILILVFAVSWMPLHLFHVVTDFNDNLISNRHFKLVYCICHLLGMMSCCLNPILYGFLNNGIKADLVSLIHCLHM
Kind of data set: Displacement of [125I]PPY from human recombinant NPYY5 receptor expressed in insect Sf9 membranes. The data set is classed as cell membranes. In general terms: In a radioligand displacement assay an active substance lowers the binding of a labelled ligand.

Data set [3] relates to Liver microsomes. Kind of data set: Intrinsic clearance in human liver microsomes. The format is ADME, Microsome. The method, boiled down: as §1
The test system of data set [4] is Brain. Kind of data set: Unbound concentration in diet-induced obese rat brain at 5 mg/kg bid. To be noted: in vivo.
The nature of data set [5]: Half life in rat. The data set is classed as ADME, organism-based. The following applies: in vivo.
In data set [6] the test system is Rattus norvegicus. Kind of data set: Antiobesity activity in diet-induced obese rat assessed as decrease body weight at 5 mg/kg bid. On the set-up: dose 5 mg/kg. The data set is classed as functional, organism-based. The method, boiled down:
(§2)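 Diet-induced obese rats dosed 5 mg/kg bid over a 4-day study. Food intake and body weight followed.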

A short description of data set [7]: Ratio of unbound fraction in rat brain at 5 mg/kg bid to Ki for human recombinant NPYY5 receptor expressed in insect Sf9 membranes. On the set-up: dose 5 mg/kg. The data set is classed as ADME, organism-based, Membrane. To be noted: in vivo. The method, boiled down: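 Unbound drug concentrations were measured in plasma and brain of diet-induced obese rats dosed at 5 mg/kg bid. The ratio is unbound brain concentration divided by Ki.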

A short description of data set [8]: Oral bioavailability in rat. The format is ADME, organism-based. The following applies: in vivo.
Data set [9] can be described thus: Ratio of unbound fraction in plasma to brain in rat. The format is ADME, cell-free. The method, boiled down: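 Unbound fraction measured separately in rat plasma and in rat brain; the value is expressed as fu,plasma/fu,brain.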
The test system of data set [10] is Rattus norvegicus. Kind of data set: Antiobesity activity in diet-induced obese rat assessed as decrease in food intake at 5 mg/kg bid. The data set is classed as functional. On the set-up: scale not given: the % may be the effect or the level left. The method, boiled down:
as §2

The target of data set [11] is T2, Neuropeptide Y receptor type 1 (Homo sapiens, UniProt P25929).
T2 sequence (P25929 whole entry): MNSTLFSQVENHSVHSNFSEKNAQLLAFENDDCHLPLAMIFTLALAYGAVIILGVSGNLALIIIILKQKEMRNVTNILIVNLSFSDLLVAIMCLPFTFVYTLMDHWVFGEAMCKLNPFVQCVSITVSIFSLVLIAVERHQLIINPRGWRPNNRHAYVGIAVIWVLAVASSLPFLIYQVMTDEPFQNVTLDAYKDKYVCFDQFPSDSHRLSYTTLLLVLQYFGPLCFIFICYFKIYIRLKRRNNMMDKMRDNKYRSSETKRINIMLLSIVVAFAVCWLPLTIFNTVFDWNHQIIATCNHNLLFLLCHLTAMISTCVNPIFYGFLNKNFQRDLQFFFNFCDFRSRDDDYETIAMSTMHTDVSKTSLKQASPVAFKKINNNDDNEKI
Kind of data set: Binding affinity to human NPYY1.

Data set [12] deals with Plasma. Kind of data set: Unbound fraction in diet-induced obese rat plasma at 5 mg/kg bid. The format is ADME, organism-based. Also on record: dose 5 mg/kg. To be noted: in vivo. The method, boiled down: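 Diet-induced obese rats given 5 mg/kg bid. Unbound drug concentrations measured in plasma and brain.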

For `CN(C(=O)Nc1ccn(-c2ccccc2F)n1)[C@H]1CC[C@@]2(CC1)Cc1ccccc1C(=O)O2`, the CLint in data set [1] is 290 mL/min/kg; in data set [3] it was 28 mL/min/kg. The inhibition constant Ki in data set [2] was found to be 2.4 nM.

Consider `CN(C(=O)Nc1ccn(-c2ccccc2F)n1)[C@H]1CC[C@]2(CC1)OCc1ccccc12`, for which the CLint in data set [1] was over 1120 mL/min/kg; in data set [3], 67 mL/min/kg. Moreover, the Ki in data set [2] stood at 10 nM.

As to `O=C(CC1CCC2(CC1)Cc1ccccc1C(=O)O2)Nc1cnc(-c2ccccc2)cn1` (mixture of isomers), the Ki in [2] was 301 nM.

As to `CN(C(=O)Nc1ccn(-c2ccccc2F)n1)[C@H]1CC[C@]2(CC1)OC(=O)c1ccncc12`, the CLint is 28 mL/min/kg in data set [1] and under 7 mL/min/kg in data set [3]. Further, the Ki in data set [2] came out at 0.8 nM.

`CN(C(=O)Nc1cnc(-c2ccccc2)cn1)[C@H]1CC[C@@]2(CC1)Cc1ccccc1C(=O)O2`: the figures for the CLint in [1] and in data set [3] were 333 mL/min/kg and 59 mL/min/kg, respectively. In data set [2], the inhibitory constant (Ki) came out at 4.6 nM.

With `CN(C(=O)Nc1ccn(-c2ccccc2F)n1)[C@H]1CC[C@@]2(CC1)OC(=O)c1ccccc12`, in data set [2], the inhibition constant Ki is 22 nM.

`CC(C)(C)S(=O)(=O)N[C@H]1CC[C@H](C(=O)Nc2ccc(C(F)(F)F)cn2)CC1`: in data set [2], the Ki came out at 5 nM.

For the compound `CN(C(=O)Nc1cnc(-c2ccccc2)cn1)[C@H]1CC[C@]2(CC1)OC(=O)c1ccncc12`, the Concentration in data set [4] is on record as 27 nM. Besides, the half-life in [5] is 2 h. Also, the outcome in data set [6] was inactive. For the same compound, the values for the Ratio in data set [7] and in data set [9] were 25 and 3.3, respectively. For the same compound, in [8], the bioavailability is 80%. The Activity in data set [10] is recorded as under 10%. Besides, the CLint in [1] is under 25 mL/min/kg; in [3], under 6 mL/min/kg. Also, the Ki in [2] is 1 nM; in data set [11], over 10000 nM. Moreover, the “Cp(f)” value in [12] was 67 nM.

For `O=C(Nc1ccn(-c2ccccc2F)n1)NC1CCC2(CC1)OC(=O)c1ccncc12` (mixture of isomers), the Ki in data set [2] turned out to be 849 nM.

For `O=C1O[C@]2(CC[C@@H](N(CC(F)(F)F)C(=O)Nc3cnc(-c4ccccc4)cn3)CC2)Cc2ccccc21`, the Ki in [2] came out at 2330 nM. Moreover, the CLint in data set [3] is under 7 mL/min/kg.

Take `CCN(C(=O)Nc1cnc(-c2ccccc2)cn1)[C@H]1CC[C@@]2(CC1)Cc1ccccc1C(=O)O2`: in data set [2], the inhibitory constant (Ki) is 11 nM.

For the compound `O=C1O[C@]2(CC[C@H](C(=O)Nc3ccn(-c4ccccc4F)n3)CC2)c2cnccc21`, in data set [6], the outcome was Active.

`CN(C(=O)Nc1ccn(-c2ccccc2F)n1)[C@H]1CC[C@@]2(CC1)Cc1cnccc1C(=O)O2`: in data set [2], the Ki turned out to be 188 nM.

As to `CN(C(=O)Nc1ccn(-c2ccccc2F)n1)[C@H]1CC[C@]2(CC1)COc1ccccc12`, the CLint in [1] is over 1120 mL/min/kg; in [3], 68 mL/min/kg. Further, the Ki in data set [2] was determined as 8 nM.

Turning to `CN(C(=O)Nc1cnc(-c2ccccc2)cn1)[C@H]1CC[C@@]2(CC1)Cc1cnccc1C(=O)O2`, the CLint in [1] is 86 mL/min/kg; in data set [3] it was under 26 mL/min/kg. For the same compound, the Ki in data set [2] amounted to 82 nM.

With `CN(C(=O)Nc1cnc(-c2ccccc2)cn1)[C@H]1CC[C@@]2(CC1)OC(=O)c1ccncc12`, the figures for the CLint in data set [1] and in data set [3] were 12 mL/min/kg and under 7 mL/min/kg, respectively. Also, the Ki in data set [2] was determined as 0.9 nM.

In the case of `CN(C(=O)Nc1ccn(-c2ccccc2F)n1)[C@H]1CC[C@]2(CC1)OC(=O)c1ccccc12`, the CLint came out at 165 mL/min/kg in data set [1] and 24 mL/min/kg in [3]. Moreover, in [2], the Ki turned out to be 0.7 nM.
